Results gathered from unrelated publications.
Lines come from different studies, so protocols differ.
Target: Ephrin type-B receptor 4 (EPHB4, Homo sapiens, UniProt P54760)

Compound	observed	mode	method	tested at	measurement	result
O=C(Nc1cnn(-c2csc(C(=O)NC3COC3)c2)c1)Nc1c(F)cccc1Cl	enzyme activity	inhibitor	–	5 µM	remaining activity	98.1%
Cc1[nH]c(/C=C2\C(=O)Nc3ccc(F)cc32)c(C)c1C(=O)N[C@H]1CCN(C(=O)N(C)C)C1	enzyme activity	inhibitor	–	0.1 µM	remaining activity	111%
Cc1c[nH]c2nccc(Oc3c(F)cc(Nc4cc(Cl)nc(N)n4)cc3F)c12	cell-free assay	–	competition with immobilised ligand	0.1 µM	remaining binding	100%
CC(C)(C)c1nc(-c2cccc(NS(=O)(=O)c3c(F)cccc3F)c2F)c(-c2ccnc(N)n2)s1	enzyme activity	inhibitor	radiometric	1 µM	remaining activity	97%
COc1cc(Nc2cnc(C#N)c(O[C@H](C)CN(C)C)n2)ncc1-c1cnn(C)c1	enzyme activity	inhibitor	radiometric	1 µM	remaining activity	96%
CO[C@H]1CC[C@H](CNc2ccc(S(=O)(=O)NC(=O)c3ccc(N4CCN(CC5=C(c6ccc(Cl)cc6)CC(C)(C)CC5)CC4)cc3Oc3cnc4[nH]ccc4c3)cc2[N+](=O)[O-])CC1	cell-free assay	–	competition with immobilised ligand	1 µM	remaining binding	100%
CCCS(=O)(=O)Nc1ccc(F)c(C(=O)c2c[nH]c3ncc(-c4ccc(Cl)cc4)cc23)c1F	enzyme activity	inhibitor	–	1 µM	inhibition	< 20%
C=CC(=O)Nc1cc(Nc2nccc(Nc3cc(Cl)c(F)cc3C(C)(C)O)n2)c(OC)cc1N1CC[C@@H](N(C)C)C1	enzyme activity	inhibitor	–	1 µM	inhibition	7%
CC/C(=N\NC(=O)NCc1cccc(O)c1)c1ccc(O)c(C)c1O	enzyme activity	inhibitor	–	0.1 µM	inhibition	0.2%
CC(C)(O)[C@H]1CC[C@H](Nc2ccc3ncc(-c4cccc(C(F)(F)F)c4)n3n2)CC1	enzyme activity	inhibitor	–	1 µM	remaining activity	78.2%
c1ccc(N2CCN(Cc3nc4ccccc4[nH]3)CC2)nc1	cell-free assay	–	competition with immobilised ligand	1 µM	remaining binding	100%
CSc1nc(C)c(-c2ccnc(Nc3ccc(N4CCOCC4)cc3)c2)[nH]1	cell-free assay	inhibitor	–	10 µM	inhibition	18.2%
O=C(N[C@H]1CCCCC/C=C\C2C[C@@]2(C(=O)O)NC(=O)[C@@H]2C[C@@H](Oc3ccncc3)CN2C1=O)OC1CCCC1 (stereo partly drawn)	cell-free assay	–	competition with immobilised ligand	1 µM	remaining binding	100%
COc1cc2ncnc(Nc3ccc(Oc4ccccc4)cc3C)c2cc1OC	enzyme activity	inhibitor	–	1 µM	inhibition	21%
COc1ccc(COc2ccc(Cc3cnc(N)nc3N)cc2OC)cc1	cell-free assay	–	–	0.5 µM	remaining signal	90.5%
Cc1sc(C(=O)NC2COC2)cc1-n1cc(NC(=O)Nc2c(F)cccc2Cl)cn1	enzyme activity	inhibitor	–	10 µM	remaining activity	93.7%
CCOc1cc(-c2nncn2C)ccc1Nc1ncc2cc(C)nc(NCC(C)(C)C)c2n1	enzyme activity	inhibitor	FRET	1 µM	inhibition	< 15%
N#CCCc1ccc2c(c1)-c1[nH]c3ccc([N+](=O)[O-])cc3c1CC(=O)N2	cell-free assay	–	–	0.5 µM	remaining signal	82.2%
COc1cc(/C=C/C(=O)CC(=O)/C=C/c2ccc(O)c(OC)c2)ccc1O	enzyme activity	inhibitor	–	1 µM	activity vs control	105%
COc1cc2c(Nc3ccc(Br)cc3F)ncnc2cc1OCC1CCN(C)CC1	cell-free assay	–	–	0.5 µM	remaining signal	13%
Cn1c(=O)n(-c2ccc(C(C)(C)C#N)cc2)c2c3cc(-c4cnc5ccccc5c4)ccc3ncc21	enzyme activity	inhibitor	–	10 µM	remaining activity	99%
CCCOc1ccc(OC)c(F)c1C(=O)c1ccc(C(=O)N[C@@H]2CNC[C@H]2NC(=O)c2ccc3[nH]ncc3c2)cc1	enzyme activity	inhibitor	–	10 µM	remaining activity	79%
CC1=C(C#N)[C@@H](c2ccc3[nH]nc(C)c3c2)C(C#N)=C(c2ccc(Cl)cc2)N1	cell-free assay	–	competition with immobilised ligand	1 µM	remaining binding	100%
Cc1ccc(C(=O)Nc2ccc(CN3CCN(C)CC3)c(C(F)(F)F)c2)cc1C#Cc1cnc2cccnn12	cell-free assay	–	–	23.5 nM	remaining signal	92%
Cc1nc(Cc2cccc(C(F)(F)F)c2)sc1-c1ccc(C(N)=O)nc1	cell-free assay	–	competition with immobilised ligand	1 µM	remaining binding	100%
CNCc1ccc(-c2cc(-c3nc(-c4ccc(S(=O)(=O)C(C)C)cc4)cnc3N)on2)cc1	enzyme activity	inhibitor	–	0.4 µM	inhibition	0%
C[C@@H](c1cccc(C#N)c1)n1cc(Cl)cc(C(N)=O)c1=N	cell-free assay	–	competition with immobilised ligand	1 µM	remaining binding	96%
C[S+]([O-])c1ccc(-c2nc(-c3ccncc3)c(-c3ccc(F)cc3)[nH]2)cc1 (stereo not drawn)	cell-free assay	–	–	0.5 µM	remaining signal	91.1%
O=C(NCc1ncc(C(F)(F)F)cc1Cl)c1ccc2c(c1)C1(CCS(=O)(=O)CC1)[C@H](C1CC1)N2S(=O)(=O)c1ccc(F)cc1	cell-free assay	–	competition with immobilised ligand	1 µM	remaining binding	100%
c1ccc(CNc2nc(N3CCOc4ccccc43)nc3c2CCCC3)cc1	target engagement in cells	inhibitor	chemoproteomics	20 mM	inhibition	-4%
